# From ChEMBL document CHEMBL4196066, “Design and synthesis of furyl/thineyl pyrroloquinolones based on natural alkaloid perlolyrine, lead to the discovery of potent and selective PDE5 inhibitors” (Eur J Med Chem, 2018)
# How the values were obtained:
# [1] = target: Cone cGMP-specific 3',5'-cyclic phosphodiesterase subunit alpha' (Homo sapiens, UniProt P51160); experiment: Inhibition of N-terminal GST-tagged full length recombinant human PDE6C expressed in Baculovirus infected Sf9 insect cells using […] as substrate after 1 hr by fluorescence polarization assay
# Sequence of Cone cGMP-specific 3',5'-cyclic phosphodiesterase subunit alpha' (P51160 whole entry, the tested form may be a part): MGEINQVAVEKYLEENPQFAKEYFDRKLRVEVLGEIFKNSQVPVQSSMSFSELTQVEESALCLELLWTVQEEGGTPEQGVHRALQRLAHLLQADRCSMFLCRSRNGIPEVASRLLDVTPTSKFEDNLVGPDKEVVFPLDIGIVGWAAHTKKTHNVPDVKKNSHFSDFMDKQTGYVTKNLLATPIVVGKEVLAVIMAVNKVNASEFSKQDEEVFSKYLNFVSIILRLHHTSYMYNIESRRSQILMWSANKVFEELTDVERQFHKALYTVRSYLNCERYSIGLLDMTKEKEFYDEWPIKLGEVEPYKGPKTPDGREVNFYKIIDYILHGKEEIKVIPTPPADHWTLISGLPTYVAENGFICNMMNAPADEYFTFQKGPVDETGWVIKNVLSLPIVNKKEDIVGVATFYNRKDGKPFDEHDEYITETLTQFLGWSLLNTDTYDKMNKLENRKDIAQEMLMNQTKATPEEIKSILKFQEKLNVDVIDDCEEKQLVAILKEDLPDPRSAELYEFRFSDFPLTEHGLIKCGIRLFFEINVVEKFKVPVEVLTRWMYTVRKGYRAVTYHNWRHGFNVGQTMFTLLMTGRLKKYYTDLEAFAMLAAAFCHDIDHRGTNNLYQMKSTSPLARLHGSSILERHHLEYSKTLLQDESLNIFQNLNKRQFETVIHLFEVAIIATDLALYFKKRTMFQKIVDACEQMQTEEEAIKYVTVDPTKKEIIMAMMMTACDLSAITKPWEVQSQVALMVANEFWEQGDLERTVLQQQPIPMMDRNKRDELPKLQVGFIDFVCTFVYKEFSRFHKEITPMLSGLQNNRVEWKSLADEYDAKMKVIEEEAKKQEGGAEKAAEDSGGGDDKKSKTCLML
# Homo sapiens [2] = species: Homo sapiens; experiment: Selectivity ratio of IC50 for N-terminal GST-tagged recombinant human PDE3B (592 end residues) to IC50 for N-terminal GST-tagged full length recombinant human PDE5A1 catalytic domain
# Homo sapiens [3] = species: Homo sapiens; experiment: Selectivity ratio of IC50 for N-terminal FLAG-tagged human PDE2A1 (2 to 941 residues) to IC50 for N-terminal GST-tagged full length recombinant human PDE5A1 catalytic domain
# Homo sapiens [4] = species: Homo sapiens; experiment: Selectivity ratio of IC50 for N-terminal GST-tagged full length recombinant human PDE1A to IC50 for N-terminal GST-tagged full length recombinant human PDE5A1 catalytic domain
# [5] = target: cGMP-dependent 3',5'-cyclic phosphodiesterase (Homo sapiens) (UniProt O00408); experiment: Inhibition of N-terminal FLAG-tagged human PDE2A1 (2 to 941 residues) expressed in Baculovirus infected Sf9 insect cells at 5.5 uM using FAM-cAMP as substrate after 1 hr by fluorescence polarization assay relative to control
# Sequence of cGMP-dependent 3',5'-cyclic phosphodiesterase (Homo sapiens) (O00408 whole entry, the tested form may be a part): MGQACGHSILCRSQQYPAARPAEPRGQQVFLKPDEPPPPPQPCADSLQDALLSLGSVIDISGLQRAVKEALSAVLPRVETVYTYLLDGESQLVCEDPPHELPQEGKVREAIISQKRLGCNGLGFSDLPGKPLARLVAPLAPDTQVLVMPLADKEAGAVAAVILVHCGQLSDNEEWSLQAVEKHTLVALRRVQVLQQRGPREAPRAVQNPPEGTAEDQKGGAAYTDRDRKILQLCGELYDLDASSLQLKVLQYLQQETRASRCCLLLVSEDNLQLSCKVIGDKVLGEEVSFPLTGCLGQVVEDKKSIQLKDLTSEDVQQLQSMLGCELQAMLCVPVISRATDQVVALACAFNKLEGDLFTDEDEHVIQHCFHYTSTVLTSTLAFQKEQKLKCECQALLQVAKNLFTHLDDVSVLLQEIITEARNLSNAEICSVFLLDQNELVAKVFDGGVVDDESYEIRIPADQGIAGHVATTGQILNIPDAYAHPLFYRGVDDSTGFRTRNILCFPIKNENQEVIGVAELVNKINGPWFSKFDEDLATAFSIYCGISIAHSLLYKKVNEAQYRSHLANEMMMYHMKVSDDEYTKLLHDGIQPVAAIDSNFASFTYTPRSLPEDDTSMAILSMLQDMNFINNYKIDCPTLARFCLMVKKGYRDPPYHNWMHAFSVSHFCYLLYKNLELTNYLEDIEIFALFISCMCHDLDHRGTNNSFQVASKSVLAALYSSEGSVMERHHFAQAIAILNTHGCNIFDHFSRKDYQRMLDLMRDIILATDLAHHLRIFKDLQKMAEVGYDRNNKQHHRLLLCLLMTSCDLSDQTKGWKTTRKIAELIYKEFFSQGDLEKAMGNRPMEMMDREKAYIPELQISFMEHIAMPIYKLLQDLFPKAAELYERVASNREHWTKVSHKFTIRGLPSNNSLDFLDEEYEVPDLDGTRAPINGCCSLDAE
# Thoracic aorta = experiment: Vasorelaxant activity in norepinephrine-pretreated New Zealand rabbit thoracic aorta assessed as increase in aortic relaxation at 1 uM measured after 15 mins relative to control; type: functional, Oryctolagus cuniculus; set-up: scale not given: the % may be the effect or the level left
# Procedure, shortened: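 Thoracic aortic rings from New Zealand white rabbits were held in Krebs buffer at 2 g resting tension (0%) and equilibrated 2 h. Rings were contracted to maximum with 1 µM norepinephrine (100%). Compounds were added cumulatively at 15 min intervals, with tension recorded 15 min after each dose. Relaxation % = (max − recorded)/(max − 2 g) × 100; n = 1–2 rings.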
# [6] = target: cGMP-specific 3',5'-cyclic phosphodiesterase (Homo sapiens, UniProt O76074); experiment: Inhibition of N-terminal GST-tagged full length recombinant human PDE5A1 catalytic domain expressed in Baculovirus infected Sf9 insect cells using FAM-cGMP as substrate after 1 hr by fluorescence polarization assay
# [7] = target: cGMP-inhibited 3',5'-cyclic phosphodiesterase 3B (Homo sapiens) (UniProt Q13370); experiment: Inhibition of N-terminal GST-tagged recombinant human PDE3B (592 end residues) expressed in Baculovirus infected Sf9 insect cells at 5.5 uM using FAM-cAMP as substrate after 1 hr by fluorescence polarization assay relative to control
# Sequence of cGMP-inhibited 3',5'-cyclic phosphodiesterase 3B (Homo sapiens) (Q13370 whole entry, looked up, the tested form may be a part): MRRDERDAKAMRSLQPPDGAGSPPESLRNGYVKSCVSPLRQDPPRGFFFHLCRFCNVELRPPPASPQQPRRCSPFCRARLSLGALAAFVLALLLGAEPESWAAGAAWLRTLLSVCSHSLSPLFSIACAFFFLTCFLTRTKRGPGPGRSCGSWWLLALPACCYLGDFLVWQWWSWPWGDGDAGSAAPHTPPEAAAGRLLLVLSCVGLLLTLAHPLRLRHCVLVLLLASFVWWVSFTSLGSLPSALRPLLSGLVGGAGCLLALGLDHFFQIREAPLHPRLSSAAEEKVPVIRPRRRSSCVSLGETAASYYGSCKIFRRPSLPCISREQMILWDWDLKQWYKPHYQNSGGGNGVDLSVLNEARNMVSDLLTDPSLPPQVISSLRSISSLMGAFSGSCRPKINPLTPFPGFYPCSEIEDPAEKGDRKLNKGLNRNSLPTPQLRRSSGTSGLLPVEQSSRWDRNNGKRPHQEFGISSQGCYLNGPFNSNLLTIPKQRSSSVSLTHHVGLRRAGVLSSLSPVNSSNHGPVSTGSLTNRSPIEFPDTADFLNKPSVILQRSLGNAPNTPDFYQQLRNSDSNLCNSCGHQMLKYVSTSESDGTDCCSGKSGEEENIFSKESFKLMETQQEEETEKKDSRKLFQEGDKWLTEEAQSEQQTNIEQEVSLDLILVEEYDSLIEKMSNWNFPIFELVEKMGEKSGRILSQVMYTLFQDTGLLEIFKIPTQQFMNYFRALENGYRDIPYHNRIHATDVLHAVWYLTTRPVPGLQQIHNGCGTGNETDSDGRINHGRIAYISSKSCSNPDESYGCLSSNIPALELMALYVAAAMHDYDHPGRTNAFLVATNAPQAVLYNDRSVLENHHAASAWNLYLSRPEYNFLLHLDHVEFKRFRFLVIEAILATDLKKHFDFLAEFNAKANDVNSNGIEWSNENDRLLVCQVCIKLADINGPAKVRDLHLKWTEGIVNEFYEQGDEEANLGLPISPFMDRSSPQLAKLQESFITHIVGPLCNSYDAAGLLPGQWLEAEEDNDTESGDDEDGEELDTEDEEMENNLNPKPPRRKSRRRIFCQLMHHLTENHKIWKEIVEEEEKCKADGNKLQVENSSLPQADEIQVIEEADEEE
# Homo sapiens [8] = species: Homo sapiens; experiment: Selectivity ratio of IC50 for N-terminal GST-tagged full length recombinant human PDE4A1A to IC50 for N-terminal GST-tagged full length recombinant human PDE5A1 catalytic domain
# [9] = target: 3',5'-cyclic-AMP phosphodiesterase 4A (Homo sapiens) (UniProt P27815); experiment: Inhibition of N-terminal GST-tagged full length recombinant human PDE4A1A expressed in Baculovirus infected Sf9 insect cells at 1 uM using FAM-cAMP as substrate after 1 hr by fluorescence polarization assay relative to control
# Sequence of 3',5'-cyclic-AMP phosphodiesterase 4A (Homo sapiens) (P27815 whole entry): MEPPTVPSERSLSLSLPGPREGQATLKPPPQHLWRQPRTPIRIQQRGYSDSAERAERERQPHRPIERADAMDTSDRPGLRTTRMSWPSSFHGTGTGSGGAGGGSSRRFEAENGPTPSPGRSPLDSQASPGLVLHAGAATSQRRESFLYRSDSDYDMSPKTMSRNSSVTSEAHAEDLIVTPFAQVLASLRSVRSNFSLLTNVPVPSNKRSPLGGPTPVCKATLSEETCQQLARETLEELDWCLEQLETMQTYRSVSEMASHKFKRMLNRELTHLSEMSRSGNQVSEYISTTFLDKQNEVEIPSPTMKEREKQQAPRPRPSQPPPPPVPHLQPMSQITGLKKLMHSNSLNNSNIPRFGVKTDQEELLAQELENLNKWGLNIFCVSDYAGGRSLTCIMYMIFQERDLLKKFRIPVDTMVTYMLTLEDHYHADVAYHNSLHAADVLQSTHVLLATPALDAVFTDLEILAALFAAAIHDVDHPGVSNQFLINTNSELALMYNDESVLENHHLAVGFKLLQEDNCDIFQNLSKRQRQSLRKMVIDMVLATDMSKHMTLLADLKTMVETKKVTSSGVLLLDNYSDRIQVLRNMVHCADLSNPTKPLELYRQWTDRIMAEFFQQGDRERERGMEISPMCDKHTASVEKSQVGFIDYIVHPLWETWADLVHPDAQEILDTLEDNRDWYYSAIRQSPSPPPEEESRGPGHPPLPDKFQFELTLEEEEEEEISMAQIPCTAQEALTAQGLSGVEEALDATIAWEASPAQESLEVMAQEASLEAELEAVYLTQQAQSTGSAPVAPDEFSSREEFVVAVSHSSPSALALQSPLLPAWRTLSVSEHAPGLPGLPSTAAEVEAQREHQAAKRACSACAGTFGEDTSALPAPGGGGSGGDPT
# [10] = target: Dual specificity calcium/calmodulin-dependent 3',5'-cyclic nucleotide phosphodiesterase 1A (Homo sapiens) (UniProt P54750); experiment: Inhibition of N-terminal GST-tagged full length recombinant human PDE1A expressed in Baculovirus infected Sf9 insect cells at 5.5 uM using FAM-cAMP as substrate after 1 hr by fluorescence polarization assay relative to control
# Sequence of Dual specificity calcium/calmodulin-dependent 3',5'-cyclic nucleotide phosphodiesterase 1A (Homo sapiens) (P54750 whole entry, the tested form may be a part): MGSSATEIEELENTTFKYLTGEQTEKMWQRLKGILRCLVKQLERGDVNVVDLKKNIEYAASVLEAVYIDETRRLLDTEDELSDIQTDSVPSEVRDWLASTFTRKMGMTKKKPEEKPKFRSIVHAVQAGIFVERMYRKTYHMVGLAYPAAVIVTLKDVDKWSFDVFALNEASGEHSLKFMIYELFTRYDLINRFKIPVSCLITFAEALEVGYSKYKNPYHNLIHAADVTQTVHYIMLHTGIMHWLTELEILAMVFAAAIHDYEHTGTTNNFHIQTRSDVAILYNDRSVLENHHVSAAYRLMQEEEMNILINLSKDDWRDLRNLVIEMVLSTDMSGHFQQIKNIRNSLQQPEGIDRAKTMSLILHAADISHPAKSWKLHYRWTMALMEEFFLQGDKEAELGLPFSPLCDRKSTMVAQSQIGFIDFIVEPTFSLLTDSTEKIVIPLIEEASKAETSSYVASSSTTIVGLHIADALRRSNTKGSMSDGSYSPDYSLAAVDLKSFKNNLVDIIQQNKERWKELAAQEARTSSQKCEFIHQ
# Homo sapiens [11] = species: Homo sapiens; experiment: Selectivity ratio of IC50 for N-terminal GST-tagged full length recombinant human PDE6C to IC50 for N-terminal GST-tagged full length recombinant human PDE5A1 catalytic domain
# [12] = target: 3',5'-cyclic-AMP phosphodiesterase 4A (Homo sapiens) (UniProt P27815); experiment: Inhibition of N-terminal GST-tagged full length recombinant human PDE4A1A expressed in Baculovirus infected Sf9 insect cells at 8 uM using FAM-cAMP as substrate after 1 hr by fluorescence polarization assay relative to control
# [13] = target: Dual specificity calcium/calmodulin-dependent 3',5'-cyclic nucleotide phosphodiesterase 1A (Homo sapiens) (UniProt P54750); experiment: Inhibition of N-terminal GST-tagged full length recombinant human PDE1A expressed in Baculovirus infected Sf9 insect cells at 30 uM using FAM-cAMP as substrate after 1 hr by fluorescence polarization assay relative to control
# [14] = target: cGMP-dependent 3',5'-cyclic phosphodiesterase (Homo sapiens) (UniProt O00408); experiment: Inhibition of N-terminal FLAG-tagged human PDE2A1 (2 to 941 residues) expressed in Baculovirus infected Sf9 insect cells at 30 uM using FAM-cAMP as substrate after 1 hr by fluorescence polarization assay relative to control
# [15] = target: cGMP-inhibited 3',5'-cyclic phosphodiesterase 3B (Homo sapiens) (UniProt Q13370); experiment: Inhibition of N-terminal GST-tagged recombinant human PDE3B (592 end residues) expressed in Baculovirus infected Sf9 insect cells at 30 uM using FAM-cAMP as substrate after 1 hr by fluorescence polarization assay relative to control
# [16] = MRT in Wistar rat at 2 mg/kg, iv; type: ADME, organism-based; conditions: in vivo
# Homo sapiens [17] = species: Homo sapiens; experiment: Selectivity ratio of IC50 for N-terminal GST-tagged full length recombinant human PDE11A to IC50 for N-terminal GST-tagged full length recombinant human PDE5A1 catalytic domain
# [18] = Tmax in Wistar rat at 2 mg/kg, iv; type: ADME, organism-based; conditions: in vivo
# [19] = AUC (0 to infinity) in Wistar rat at 15 mg/kg, po; type: ADME, organism-based; set-up: dose 15 mg/kg, route oral, time infinity; conditions: Wistar, in vivo
# Procedure, shortened: (§1)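 Male Wistar rats (228−249 g) fasted 12 h, dosed orally in 0.5% methylcellulose. Blood drawn at 0, 0.5, 1, 1.5, 2, 4, 6, 12 and 24 h; plasma separated by centrifugation at 4 °C, stored at −80 °C, drug measured by LC–MS/MS, and PK parameters computed from the concentration–time data.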
# [20] = target: Dual specificity calcium/calmodulin-dependent 3',5'-cyclic nucleotide phosphodiesterase 1A (Homo sapiens) (UniProt P54750); experiment: Inhibition of N-terminal GST-tagged full length recombinant human PDE1A expressed in Baculovirus infected Sf9 insect cells at 6 uM using FAM-cAMP as substrate after 1 hr by fluorescence polarization assay relative to control
# [21] = target: cGMP-dependent 3',5'-cyclic phosphodiesterase (Homo sapiens) (UniProt O00408); experiment: Inhibition of N-terminal FLAG-tagged human PDE2A1 (2 to 941 residues) expressed in Baculovirus infected Sf9 insect cells at 6 uM using FAM-cAMP as substrate after 1 hr by fluorescence polarization assay relative to control
# [22] = Half life in Wistar rat at 2 mg/kg, iv; type: ADME, organism-based; conditions: in vivo
# Oryctolagus cuniculus = experiment: Vasorelaxant activity in iv dosed New Zealand rabbit assessed as induction of ICP change in response to electrically pelvic nerve stimulation administered as bolus dose; type: functional
# [23] = Volume of distribution at steady state in Wistar rat at 2 mg/kg, iv; type: ADME, organism-based; conditions: in vivo, read-out: Vdss
# [24] = AUC (0 to infinity) in Wistar rat at 2 mg/kg, iv; type: ADME, organism-based; set-up: dose 2 mg/kg, route intravenous, time infinity; conditions: in vivo
# [25] = AUC (0 to 24 hrs) in Wistar rat at 2 mg/kg, iv; type: ADME, organism-based; set-up: time < 24 hr, dose 2 mg/kg, route intravenous; conditions: in vivo
# [26] = target: cGMP-inhibited 3',5'-cyclic phosphodiesterase 3B (Homo sapiens) (UniProt Q13370); experiment: Inhibition of N-terminal GST-tagged recombinant human PDE3B (592 end residues) expressed in Baculovirus infected Sf9 insect cells at 6 uM using FAM-cAMP as substrate after 1 hr by fluorescence polarization assay relative to control
# [27] = AUC (0 to 24 hrs) in Wistar rat at 15 mg/kg, po; type: ADME, organism-based; set-up: time < 24 hr, dose 15 mg/kg, route oral; conditions: in vivo; procedure, shortened: as §1
# [28] = Clearance in Wistar rat at 2 mg/kg, iv; type: ADME, organism-based; conditions: in vivo
# [29] = MRT in Wistar rat at 15 mg/kg, po; type: ADME, organism-based; conditions: in vivo
# [30] = Cmax in Wistar rat at 2 mg/kg, iv; type: ADME, organism-based; set-up: dose 2 mg/kg, route intravenous; conditions: in vivo
# [31] = Tmax in Wistar rat at 15 mg/kg, po; type: ADME, organism-based; conditions: in vivo
# Rattus norvegicus = experiment: Volume of distribution at steady state in Wistar rat at 15 mg/kg, po; type: ADME, organism-based; conditions: in vivo
# [32] = target: Dual 3',5'-cyclic-AMP and -GMP phosphodiesterase 11A (Homo sapiens, UniProt Q9HCR9); experiment: Inhibition of N-terminal GST-tagged full length recombinant human PDE11A expressed in Baculovirus infected Sf9 insect cells using FAM-cAMP as substrate after 1 hr by fluorescence polarization assay
# [33] = Half life in Wistar rat at 15 mg/kg, po; type: ADME, organism-based; conditions: in vivo
# [34] = Clearance in Wistar rat at 15 mg/kg, po; type: ADME, organism-based; conditions: in vivo
# [35] = Cmax in Wistar rat at 15 mg/kg, po; type: ADME, organism-based; set-up: dose 15 mg/kg, route oral; conditions: in vivo
# [36] = Oral bioavailability in Wistar rat at 15 mg/kg; type: ADME, organism-based; conditions: in vivo
smiles,measurement,setting,value
CCc1ccc(C2c3[nH]c4ccccc4c(=O)c3CN2c2ncc(-c3ccccn3)cn2)o1 (racemic),IC50,[1],2.3 nM
same,Ratio IC50,Homo sapiens [2],> 10000
same,Ratio IC50,Homo sapiens [3],> 10000
same,Ratio IC50,Homo sapiens [4],> 10000
same,inhibition,[5],10%
same,Activity,Thoracic aorta,>90%
same,IC50,[6],0.54 nM
same,inhibition,[7],8%
same,Ratio IC50,Homo sapiens [8],> 2500
same,inhibition,[9],5%
same,inhibition,[10],2.5%
same,Ratio IC50,Homo sapiens [11],4.3
CCc1ccc(C2c3[nH]c4ccccc4c(=O)c3CN2c2ncccn2)o1 (stereo not given),IC50,[1],6.2 nM
same,Ratio IC50,Homo sapiens [2],> 10000
same,inhibition,[12],11%
same,Ratio IC50,Homo sapiens [3],> 10000
same,inhibition,[13],3.5%
same,inhibition,[14],33%
same,inhibition,[15],3.5%
same,Ratio IC50,Homo sapiens [4],> 10000
same,IC50,[6],3.14 nM
same,Ratio IC50,Homo sapiens [8],> 2500
same,Ratio IC50,Homo sapiens [11],2
CCc1ccc([C@@H]2c3[nH]c4ccccc4c(=O)c3CN2c2ncc(-c3ccccn3)cn2)o1,MRT,[16],3.1 h
same,IC50,[1],1.5 nM
same,Ratio IC50,Homo sapiens [17],13.1
same,Ratio IC50,Homo sapiens [2],> 10000
same,Ratio IC50,Homo sapiens [3],> 10000
same,Tmax,[18],6 min
same,AUC(0-inf),[19],344 ng·h/mL
same,inhibition,[20],6%
same,inhibition,[21],49%
same,half-life,[22],2.9 h
same,Ratio IC50,Homo sapiens [4],> 10000
same,ED50,Oryctolagus cuniculus,0.0242 mg/kg
same,Vd,[23],124 L/kg
same,Activity,Thoracic aorta,>90%
same,AUC(0-inf),[24],69.3 ng·h/mL
same,IC50,[6],0.39 nM
same,AUC(0-t) at 24 h,[25],67.9 ng·h/mL
same,inhibition,[26],9.5%
same,AUC(0-t) at 24 h,[27],312 ng·h/mL
same,Ratio IC50,Homo sapiens [8],> 2500
same,clearance,[28],533 mL/min/kg
same,MRT,[29],9.4 h
same,inhibition,[9],18%
same,Cmax,[30],89.2 ng/mL
same,Tmax,[31],1.3 h
same,Vdss,Rattus norvegicus,420.9 L/kg
same,IC50,[32],5.1 nM
same,half-life,[33],7.8 h
same,CL/F,[34],550 mL/min/kg
same,Cmax,[35],46.9 ng/mL
same,Ratio IC50,Homo sapiens [11],3.9
same,bioavailability,[36],66.3%
